Results: ChEMBL document CHEMBL5661979, “Pharmacological inhibition of BMK1 suppresses tumor growth through promyelocytic leukemia protein” (Cancer Cell, 2010)
Active and inactive are the calls of the source. The rule behind the calls is not given here.

Columns and labels:
[1] = molecular target: Cyclin-dependent kinase 7 (Homo sapiens, UniProt P50613); test: Inhibition of CDK7 in human HeLa cells lysate at 50 uM pre incubated for 15 mins followed by ATP acyl phosphate probe addition and measured after 10 mins by LC-MS/MS analysis relative to control; format: subcellular; conditions: time 25.0 min
Summary of the method: (§1)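 KiNativ profiling in HeLa lysate (5 mg/mL total protein). Lysate incubated 15 min with inhibitor at 50, 10, 2, 0.8 or 0 μM. ATP or ADP acylphosphate probe then added (5 μM final) and reacted 10 min. Reaction stopped with urea and analysed by targeted MS, using up to four fragment ions per kinase peptide-probe conjugate. % inhibition taken against untreated lysate. Run in duplicate.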

[2] = molecular target: Phosphatidylinositol 4-kinase beta (Homo sapiens, UniProt Q9UBF8); test: Inhibition of PIK4CB in human HeLa cells lysate at 10 uM pre incubated for 15 mins followed by ATP acyl phosphate probe addition and measured after 10 mins by LC-MS/MS analysis relative to control; format: subcellular; conditions: time 25.0 min
[3] = molecular target: Mitogen-activated protein kinase kinase kinase 1 (Homo sapiens, UniProt Q13233); test: Inhibition of MAP3K1 in human HeLa cells lysate at 10 uM pre incubated for 15 mins followed by ADP acyl phosphate probe addition and measured after 10 mins by LC-MS/MS analysis relative to control; format: subcellular; conditions: time 25.0 min
[4] = molecular target: Interleukin-1 receptor-associated kinase 4 (Homo sapiens, UniProt Q9NWZ3); test: Inhibition of IRAK4 in human HeLa cells lysate pre incubated for 15 mins followed by ATP acyl phosphate probe addition and measured after 10 mins by LC-MS/MS analysis; format: subcellular
[5] = Inhibition of CDK5/PRKX/PRKY in human HeLa cells lysate pre incubated for 15 mins followed by ATP acyl phosphate probe addition and measured after 10 mins by LC-MS/MS analysis; format: subcellular; summary of the method: as §1
[6] = molecular target: T1, Phosphatidylinositol 5-phosphate 4-kinase type-2 alpha (Homo sapiens) (UniProt P48426); test: Inhibition of PIP5K2A LIP1 site in human HeLa cells lysate at 50 uM pre incubated for 15 mins followed by ADP acyl phosphate probe addition and measured after 10 mins by LC-MS/MS analysis relative to control; format: subcellular; conditions: time 25.0 min
T1 sequence (whole entry): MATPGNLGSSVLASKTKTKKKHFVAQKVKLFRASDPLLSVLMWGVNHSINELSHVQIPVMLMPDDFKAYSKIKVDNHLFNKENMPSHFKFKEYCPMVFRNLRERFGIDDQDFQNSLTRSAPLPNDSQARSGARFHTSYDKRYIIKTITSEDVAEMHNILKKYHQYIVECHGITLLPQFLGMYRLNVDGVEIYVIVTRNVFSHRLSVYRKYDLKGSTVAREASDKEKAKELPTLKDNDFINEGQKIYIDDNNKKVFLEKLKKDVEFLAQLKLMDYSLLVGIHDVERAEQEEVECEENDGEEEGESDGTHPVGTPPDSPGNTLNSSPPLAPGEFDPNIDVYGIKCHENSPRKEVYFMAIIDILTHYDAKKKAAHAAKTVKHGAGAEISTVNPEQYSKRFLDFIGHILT

[7] = molecular target: Serine/threonine-protein kinase tousled-like 1 (Homo sapiens, UniProt Q9UKI8); test: Inhibition of TLK1 in human HeLa cells lysate pre incubated for 15 mins followed by ADP acyl phosphate probe addition and measured after 10 mins by LC-MS/MS analysis; format: subcellular
[8] = molecular target: Dual specificity mitogen-activated protein kinase kinase; MEK1/2 (Homo sapiens, UniProt P36507+Q02750); test: Inhibition of MAP2K1/MAP2K2in human HeLa cells lysate at 10 uM pre incubated for 15 mins followed by ADP acyl phosphate probe addition and measured after 10 mins by LC-MS/MS analysis relative to control; format: subcellular; conditions: time 25.0 min
Wee1-like protein kinase = Wee1-like protein kinase (Homo sapiens, UniProt P30291); test: Inhibition of Wee1 in human HeLa cells lysate pre incubated for 15 mins followed by ATP acyl phosphate probe addition and measured after 10 mins by LC-MS/MS analysis; format: subcellular
[9] = molecular target: Serine/threonine-protein kinase 3/4 (Homo sapiens) (UniProt Q13043+Q13188); test: Inhibition of MST1/2 in human HeLa cells lysate at 2 uM pre incubated for 15 mins followed by ATP acyl phosphate probe addition and measured after 10 mins by LC-MS/MS analysis relative to control; format: subcellular; conditions: time 25.0 min
[10] = molecular target: Mitogen-activated protein kinase; ERK1/ERK2 (Homo sapiens) (UniProt P27361+P28482); test: Inhibition of ERK1/2 in human HeLa cells assessed as reduction in EGF-induced ERK1/2 phosphorylation level at T202/Y204 residue at 1 to 5 uM pre incubated for 1 hr followed by EGF stimulation and measured after 17 mins by Western blot analysis; format: cell-based; conditions: dose 1-5 µM, time 77.0 min
[11] = molecular target: c-Jun N-terminal kinase, JNK (Homo sapiens, UniProt P45983+P53779+P45984); test: Inhibition of JNK1/JNK2/JNK3 in human HeLa cells lysate at 50 uM pre incubated for 15 mins followed by ATP acyl phosphate probe addition and measured after 10 mins by LC-MS/MS analysis relative to control; format: subcellular; conditions: time 25.0 min
[12] = molecular target: Cyclin-dependent kinase 10 (Homo sapiens, UniProt Q15131); test: Inhibition of CDK10 in human HeLa cells lysate at 10 uM pre incubated for 15 mins followed by ATP acyl phosphate probe addition and measured after 10 mins by LC-MS/MS analysis relative to control; format: subcellular; conditions: time 25.0 min; summary of the method: as §1
[13] = Inhibition of SRPK1/2 in human HeLa cells lysate at 2 uM pre incubated for 15 mins followed by ADP acyl phosphate probe addition and measured after 10 mins by LC-MS/MS analysis relative to control; conditions: 25 min, condition cancer
[14] = molecular target: T2, Non-receptor tyrosine-protein kinase TNK1 (Homo sapiens) (UniProt Q13470); test: Inhibition of TNK1 in human HeLa cells lysate at 50 uM pre incubated for 15 mins followed by ADP acyl phosphate probe addition and measured after 10 mins by LC-MS/MS analysis relative to control; format: subcellular; conditions: time 25.0 min
T2 sequence (whole entry): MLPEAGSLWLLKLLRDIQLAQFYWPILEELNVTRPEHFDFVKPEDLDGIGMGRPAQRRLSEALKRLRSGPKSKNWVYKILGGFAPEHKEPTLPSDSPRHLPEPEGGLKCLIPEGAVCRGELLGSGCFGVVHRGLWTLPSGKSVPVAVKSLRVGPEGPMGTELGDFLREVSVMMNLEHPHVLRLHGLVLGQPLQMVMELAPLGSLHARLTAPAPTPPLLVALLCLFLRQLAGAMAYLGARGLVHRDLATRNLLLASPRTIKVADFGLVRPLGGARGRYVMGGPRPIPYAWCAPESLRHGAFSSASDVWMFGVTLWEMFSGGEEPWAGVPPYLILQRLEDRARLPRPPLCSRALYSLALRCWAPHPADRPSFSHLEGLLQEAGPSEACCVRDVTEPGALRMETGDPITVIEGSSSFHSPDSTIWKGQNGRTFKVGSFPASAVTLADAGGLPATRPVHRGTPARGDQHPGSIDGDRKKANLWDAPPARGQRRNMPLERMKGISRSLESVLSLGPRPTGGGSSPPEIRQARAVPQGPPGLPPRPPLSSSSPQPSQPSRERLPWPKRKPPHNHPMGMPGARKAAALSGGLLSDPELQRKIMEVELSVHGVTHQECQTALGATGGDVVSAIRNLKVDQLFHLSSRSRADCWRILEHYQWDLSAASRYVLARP

Chain of Serine/threonine-protein kinase 3/4 (Homo sapiens) (Q13043 whole entry, looked up): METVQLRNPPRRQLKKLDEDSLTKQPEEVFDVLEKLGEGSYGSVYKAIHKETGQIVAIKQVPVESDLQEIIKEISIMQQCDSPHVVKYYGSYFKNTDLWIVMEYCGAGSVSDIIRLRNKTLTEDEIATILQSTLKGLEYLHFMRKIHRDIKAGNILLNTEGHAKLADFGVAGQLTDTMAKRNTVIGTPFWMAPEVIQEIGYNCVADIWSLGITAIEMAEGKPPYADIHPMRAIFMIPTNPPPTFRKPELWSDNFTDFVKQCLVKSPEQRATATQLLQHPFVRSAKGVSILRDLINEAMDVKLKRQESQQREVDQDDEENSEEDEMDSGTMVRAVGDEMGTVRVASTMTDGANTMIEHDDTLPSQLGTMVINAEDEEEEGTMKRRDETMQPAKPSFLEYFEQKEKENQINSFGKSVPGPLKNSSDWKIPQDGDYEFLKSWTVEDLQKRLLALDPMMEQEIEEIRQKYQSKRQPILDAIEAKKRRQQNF
Chain of Serine/threonine-protein kinase 3/4 (Homo sapiens) (Q13188 whole entry, looked up): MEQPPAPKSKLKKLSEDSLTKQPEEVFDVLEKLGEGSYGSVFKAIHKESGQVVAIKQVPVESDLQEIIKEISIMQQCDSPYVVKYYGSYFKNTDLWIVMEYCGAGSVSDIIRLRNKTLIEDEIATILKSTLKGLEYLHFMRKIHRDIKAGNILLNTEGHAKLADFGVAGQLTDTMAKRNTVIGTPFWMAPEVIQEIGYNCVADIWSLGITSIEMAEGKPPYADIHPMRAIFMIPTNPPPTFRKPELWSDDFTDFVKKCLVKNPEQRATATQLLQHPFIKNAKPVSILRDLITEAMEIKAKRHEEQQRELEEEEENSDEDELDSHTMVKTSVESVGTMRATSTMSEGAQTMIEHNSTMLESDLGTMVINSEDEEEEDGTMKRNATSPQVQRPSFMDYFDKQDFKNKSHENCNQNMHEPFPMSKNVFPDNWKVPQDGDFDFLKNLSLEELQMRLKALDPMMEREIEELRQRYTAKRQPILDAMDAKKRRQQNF
Chain of Phosphatidylinositol 4-kinase beta (Q9UBF8 2-816 limits assumed): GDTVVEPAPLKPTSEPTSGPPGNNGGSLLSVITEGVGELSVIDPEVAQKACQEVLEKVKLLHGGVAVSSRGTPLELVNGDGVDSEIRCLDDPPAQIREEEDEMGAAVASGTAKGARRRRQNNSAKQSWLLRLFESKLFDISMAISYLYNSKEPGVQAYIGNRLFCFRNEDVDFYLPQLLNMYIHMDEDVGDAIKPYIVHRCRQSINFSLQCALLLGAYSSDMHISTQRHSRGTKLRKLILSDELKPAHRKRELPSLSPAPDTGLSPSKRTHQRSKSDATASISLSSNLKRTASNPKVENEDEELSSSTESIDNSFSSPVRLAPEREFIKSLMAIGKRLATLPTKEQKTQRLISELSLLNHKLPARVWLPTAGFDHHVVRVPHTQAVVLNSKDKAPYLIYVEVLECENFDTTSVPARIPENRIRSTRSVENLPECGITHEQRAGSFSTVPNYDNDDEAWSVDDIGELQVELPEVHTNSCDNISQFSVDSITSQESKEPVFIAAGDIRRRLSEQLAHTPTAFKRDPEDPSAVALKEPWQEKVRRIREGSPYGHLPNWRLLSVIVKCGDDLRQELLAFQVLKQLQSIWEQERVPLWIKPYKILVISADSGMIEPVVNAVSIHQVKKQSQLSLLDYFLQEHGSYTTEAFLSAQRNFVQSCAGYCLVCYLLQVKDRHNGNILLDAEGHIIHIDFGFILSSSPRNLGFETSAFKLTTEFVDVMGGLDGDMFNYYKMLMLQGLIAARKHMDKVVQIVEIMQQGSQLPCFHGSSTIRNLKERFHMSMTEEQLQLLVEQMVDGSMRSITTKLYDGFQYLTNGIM
Chain of Dual specificity mitogen-activated protein kinase kinase; MEK1/2 (P36507 whole entry, looked up): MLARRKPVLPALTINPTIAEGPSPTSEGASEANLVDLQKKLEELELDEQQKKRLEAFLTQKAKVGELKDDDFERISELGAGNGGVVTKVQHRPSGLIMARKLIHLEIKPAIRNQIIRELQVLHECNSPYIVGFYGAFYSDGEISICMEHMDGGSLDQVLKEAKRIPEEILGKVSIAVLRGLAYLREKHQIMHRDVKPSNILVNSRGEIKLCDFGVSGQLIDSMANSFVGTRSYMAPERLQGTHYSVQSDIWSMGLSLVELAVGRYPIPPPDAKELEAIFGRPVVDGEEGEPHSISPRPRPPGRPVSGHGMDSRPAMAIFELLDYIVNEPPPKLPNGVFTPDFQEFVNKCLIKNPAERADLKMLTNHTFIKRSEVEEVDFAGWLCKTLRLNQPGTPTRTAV
Chain of Dual specificity mitogen-activated protein kinase kinase; MEK1/2 (Q02750 whole entry, looked up): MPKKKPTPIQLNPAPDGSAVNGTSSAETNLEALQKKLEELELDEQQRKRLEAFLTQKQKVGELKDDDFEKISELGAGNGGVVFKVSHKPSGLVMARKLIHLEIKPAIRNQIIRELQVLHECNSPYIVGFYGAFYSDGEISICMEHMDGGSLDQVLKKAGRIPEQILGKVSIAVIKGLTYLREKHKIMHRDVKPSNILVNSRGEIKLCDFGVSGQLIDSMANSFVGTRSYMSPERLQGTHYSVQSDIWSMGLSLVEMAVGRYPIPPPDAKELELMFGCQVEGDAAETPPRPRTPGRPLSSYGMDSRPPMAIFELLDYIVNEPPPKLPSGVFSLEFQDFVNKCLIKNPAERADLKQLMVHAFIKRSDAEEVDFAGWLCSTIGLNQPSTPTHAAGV
Chain of Wee1-like protein kinase (P30291 whole entry): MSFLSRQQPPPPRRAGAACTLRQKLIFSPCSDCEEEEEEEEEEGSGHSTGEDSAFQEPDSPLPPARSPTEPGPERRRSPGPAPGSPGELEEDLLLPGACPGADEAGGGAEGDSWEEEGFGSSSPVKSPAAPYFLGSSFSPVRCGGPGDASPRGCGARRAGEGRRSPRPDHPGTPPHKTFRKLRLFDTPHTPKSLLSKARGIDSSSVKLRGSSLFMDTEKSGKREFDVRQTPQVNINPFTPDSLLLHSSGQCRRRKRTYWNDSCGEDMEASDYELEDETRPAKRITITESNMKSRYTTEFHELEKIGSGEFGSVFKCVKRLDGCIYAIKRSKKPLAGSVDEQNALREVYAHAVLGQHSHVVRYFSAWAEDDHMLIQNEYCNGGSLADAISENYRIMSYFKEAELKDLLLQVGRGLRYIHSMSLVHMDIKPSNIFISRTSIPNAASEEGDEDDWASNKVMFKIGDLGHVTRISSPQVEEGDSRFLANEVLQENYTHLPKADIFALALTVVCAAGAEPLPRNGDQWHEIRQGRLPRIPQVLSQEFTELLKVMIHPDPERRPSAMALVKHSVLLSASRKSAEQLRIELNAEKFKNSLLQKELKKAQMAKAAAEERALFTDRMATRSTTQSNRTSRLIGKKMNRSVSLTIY
Chain of Mitogen-activated protein kinase; ERK1/ERK2 (Homo sapiens) (P27361 whole entry, looked up): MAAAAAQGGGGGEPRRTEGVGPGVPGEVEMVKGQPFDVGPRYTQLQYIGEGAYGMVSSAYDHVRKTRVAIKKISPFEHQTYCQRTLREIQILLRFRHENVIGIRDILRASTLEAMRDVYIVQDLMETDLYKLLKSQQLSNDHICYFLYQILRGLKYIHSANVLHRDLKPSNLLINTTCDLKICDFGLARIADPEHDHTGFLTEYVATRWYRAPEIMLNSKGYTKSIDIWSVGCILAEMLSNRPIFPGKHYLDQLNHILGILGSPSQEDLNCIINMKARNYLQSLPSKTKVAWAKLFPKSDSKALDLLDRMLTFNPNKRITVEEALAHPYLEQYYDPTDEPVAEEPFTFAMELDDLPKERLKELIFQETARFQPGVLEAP
Chain of Mitogen-activated protein kinase; ERK1/ERK2 (Homo sapiens) (P28482 whole entry, looked up): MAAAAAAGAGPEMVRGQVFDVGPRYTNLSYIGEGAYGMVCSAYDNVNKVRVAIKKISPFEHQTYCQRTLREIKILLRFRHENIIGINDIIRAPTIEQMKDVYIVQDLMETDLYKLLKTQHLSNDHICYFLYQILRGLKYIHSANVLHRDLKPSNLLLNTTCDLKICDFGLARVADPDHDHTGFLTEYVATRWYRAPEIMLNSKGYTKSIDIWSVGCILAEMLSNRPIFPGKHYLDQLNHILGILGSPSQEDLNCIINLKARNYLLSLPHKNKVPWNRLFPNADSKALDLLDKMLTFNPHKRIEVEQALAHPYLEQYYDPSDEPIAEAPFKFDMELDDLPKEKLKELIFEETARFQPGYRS
Chain of Interleukin-1 receptor-associated kinase 4 (Q9NWZ3 whole entry): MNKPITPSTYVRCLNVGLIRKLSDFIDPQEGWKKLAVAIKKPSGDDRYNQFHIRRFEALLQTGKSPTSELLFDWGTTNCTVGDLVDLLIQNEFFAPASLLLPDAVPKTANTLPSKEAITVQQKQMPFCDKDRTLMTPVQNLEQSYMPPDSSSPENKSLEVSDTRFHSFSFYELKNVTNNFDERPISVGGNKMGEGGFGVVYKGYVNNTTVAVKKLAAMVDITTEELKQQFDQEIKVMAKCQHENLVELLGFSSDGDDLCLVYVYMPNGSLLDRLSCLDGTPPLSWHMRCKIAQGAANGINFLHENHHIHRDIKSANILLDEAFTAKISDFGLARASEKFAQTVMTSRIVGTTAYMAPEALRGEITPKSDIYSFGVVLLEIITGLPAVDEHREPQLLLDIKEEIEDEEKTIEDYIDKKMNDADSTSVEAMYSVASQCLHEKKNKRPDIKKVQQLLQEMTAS
Chain of Cyclin-dependent kinase 7 (P50613 whole entry, the tested form may be a part): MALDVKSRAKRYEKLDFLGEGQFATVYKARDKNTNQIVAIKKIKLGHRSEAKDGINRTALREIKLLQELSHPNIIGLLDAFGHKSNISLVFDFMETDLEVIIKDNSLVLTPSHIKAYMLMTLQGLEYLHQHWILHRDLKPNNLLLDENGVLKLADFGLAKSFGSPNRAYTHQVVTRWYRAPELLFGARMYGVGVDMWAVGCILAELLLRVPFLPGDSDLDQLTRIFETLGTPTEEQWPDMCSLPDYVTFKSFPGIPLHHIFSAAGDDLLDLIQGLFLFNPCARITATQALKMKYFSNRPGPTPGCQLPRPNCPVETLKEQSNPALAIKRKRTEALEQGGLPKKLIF

CCOc1cc(N2CCC(O)CC2)ccc1Nc1ncc2c(n1)N(C)c1ccccc1C(=O)N2C
inhibition [1]: -0.5% | inhibition [2]: 25.8% | inhibition [3]: 15.9% | IC50 [4]: > 50 µM | IC50 [5]: > 50 µM | inhibition [6]: 16.2% | IC50 [7]: > 50 µM | inhibition [8]: -2.3% | IC50 (Wee1-like protein kinase): > 50 µM | inhibition [9]: -9% | inhibition [10]: inactive | inhibition [11]: -0.6% | inhibition [12]: -3.2% | inhibition at 2 µM [13]: 12.7% | inhibition [14]: 82.2%
